Assay [1] deals with T1, Progesterone receptor (Homo sapiens) (UniProt P06401).
T1 sequence (whole entry): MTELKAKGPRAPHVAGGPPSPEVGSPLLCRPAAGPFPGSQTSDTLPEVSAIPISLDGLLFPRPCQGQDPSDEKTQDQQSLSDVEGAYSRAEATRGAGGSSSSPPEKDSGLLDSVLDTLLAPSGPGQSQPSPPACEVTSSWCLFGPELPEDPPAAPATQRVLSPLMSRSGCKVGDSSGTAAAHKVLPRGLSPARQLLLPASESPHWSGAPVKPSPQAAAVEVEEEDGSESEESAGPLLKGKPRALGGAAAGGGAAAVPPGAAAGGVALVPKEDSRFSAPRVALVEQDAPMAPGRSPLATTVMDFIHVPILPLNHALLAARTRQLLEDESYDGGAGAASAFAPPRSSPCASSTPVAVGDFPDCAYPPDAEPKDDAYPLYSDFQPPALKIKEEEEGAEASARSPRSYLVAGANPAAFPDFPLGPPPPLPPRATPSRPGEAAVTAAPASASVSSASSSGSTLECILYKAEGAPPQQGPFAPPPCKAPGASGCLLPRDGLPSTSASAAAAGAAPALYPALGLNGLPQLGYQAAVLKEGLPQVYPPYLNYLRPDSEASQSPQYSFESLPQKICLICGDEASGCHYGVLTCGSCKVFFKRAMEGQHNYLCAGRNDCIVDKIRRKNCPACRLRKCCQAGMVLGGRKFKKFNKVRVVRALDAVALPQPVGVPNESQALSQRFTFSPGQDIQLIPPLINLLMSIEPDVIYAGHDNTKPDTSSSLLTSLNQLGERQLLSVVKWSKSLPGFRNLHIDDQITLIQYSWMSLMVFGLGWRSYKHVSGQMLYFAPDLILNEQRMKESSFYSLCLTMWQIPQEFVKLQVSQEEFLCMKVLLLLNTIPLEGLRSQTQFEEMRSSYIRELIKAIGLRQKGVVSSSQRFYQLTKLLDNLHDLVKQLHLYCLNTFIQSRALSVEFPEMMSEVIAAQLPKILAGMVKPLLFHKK
The assay can be described thus: Induction of progesterone receptor B in human Ishikawa cells assessed as induction of PRE/Luc transcriptional activity at 10 uM measured after 24 hrs by luciferase reporter gene assay. It counts as cell-based. An outline of the steps:
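Ishikawa cells stably expressing PR-B; test agent alone at 10 μM; PRE-driven luciferase reporter read-out; n≥3; mean ± SEM.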
(In general: In a reporter assay the amount or activity of a reporter protein is the signal.)

In assay [2] the target is T1, Progesterone receptor (Homo sapiens). Kind of assay: Potentiation of progesterone receptor B in progesterone-stimulated human Ishikawa cells assessed as induction of PRE/Luc transcriptional activity at 10 uM measured after 24 hrs by luciferase reporter gene assay relative to control. An outline of the steps: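 Ishikawa cells stably expressing PR-B co-treated with 1 nM progesterone plus test agent at 10 μM; PRE-luciferase reporter activity compared with 1 nM progesterone alone; n≥3; mean ± SEM, significance by p-value thresholds.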

We go through seven compounds from ChEMBL document CHEMBL4840330, “Secoiridoids from Dogwood (Cornus officinalis) Potentiate Progesterone Signaling” (J Nat Prod, 2021).

Active and inactive are the calls of the source.

On to `C=C[C@H]1[C@H](O[C@@H]2O[C@H](CO)[C@@H](O)[C@H](O)[C@H]2O)OC=C2C(=O)OCC[C@H]21`, for which the outcome in assay [1] was inactive. Regarding `C=C[C@H]1[C@H](O[C@@H]2O[C@H](CO)[C@@H](O)[C@H](O)[C@H]2O)OC=C(C(=O)O)[C@H]1CCOC(=O)c1cc(O)c(O)c(O)c1`, the Activity in assay [2] (filed as activator) is 42%. Besides, the result in assay [1] was inactive.

Regarding `C=C[C@H]1C(O[C@@H]2O[C@H](CO)[C@@H](O)[C@H](O)[C@H]2O)OC=C(C(=O)OC)[C@H]1CC(=O)O` (stereo partly specified), the result in assay [1] was inactive. As to `COC(=O)C1=CO[C@@H](O[C@@H]2O[C@H](CO)[C@@H](O)[C@H](O)[C@H]2O)[C@@H]2[C@H](C)O[C@H](OC)C[C@H]12`, the Activity in assay [2] stood at 29%. The outcome in assay [1] was inactive. As for `C=C[C@H]1C(O[C@@H]2O[C@H](CO)[C@@H](O)[C@H](O)[C@H]2O)OC=C(C(=O)O)[C@H]1CC(=O)O` (stereo partly specified), the result in assay [1] was inactive. Turning to `COC(=O)C1=CO[C@@H](O[C@@H]2O[C@H](CO)[C@@H](O)[C@H](O)[C@H]2O)[C@@H]2[C@H](C)O[C@@H](OC)C[C@H]12`, the Activity in assay [2] worked out at 18%. Moreover, in assay [1], the outcome was inactive. In the case of `C=C[C@H]1[C@H](O[C@@H]2O[C@H](CO)[C@@H](O)[C@H](O)[C@H]2O)OC=C(C(=O)OC)[C@H]1CCOC(=O)c1cc(O)c(O)c(O)c1`, in assay [2] (filed as activator), the Activity came to 43%. For the same compound, the outcome in assay [1] was inactive.
